Reference: ChEMBL document CHEMBL1127072, “Discovery and synthesis of methyl 2,5-dimethyl-4-[2- (phenylmethyl)benzoyl]-1H-pyrrole-3-carboxylate (FPL 64176) and analogues: the first examples of a new class of calcium channel activator” (J Med Chem, 1993)

Tests used:
Cavia porcellus [1] = organism: Cavia porcellus; assay: Tested for the force increase in guinea pig atria; format: functional
In short: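 Inotropic activity was measured on guinea pig atria paced at 1 Hz. EC50 is the concentration that raises developed tension to 50% of the isoprenaline maximum.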

GH3 [2] = assay: Tested for the 50% of the maximal [Ca2+] uptake produced by Bay K 8644 at 1 uM in rats; format: functional, Rattus norvegicus
GH3 [3] = assay: Tested for 45 [Ca2+] uptake in rat pituitary growth hormone3 (GH3) cells; format: functional, cell-based
In short: (§1)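 ⁴⁵Ca²⁺ uptake into rat pituitary GH3 cells depolarized with 50 mM K⁺, used as the measure of channel activation. EC50 is the test concentration producing 50% of the maximal uptake obtained with Bay K 8644.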

Cavia porcellus [4] = organism: Cavia porcellus; assay: Tested for the force value required to increase developed tension to 50% of the isoprenaline maximum at 10 uM; format: functional
GH3 [5] = assay: Tested for the increase in [Ca2+] uptake into rat pituitary growth hormone3 (GH3) cells; format: functional, cell-based; in short: as §1
GH3 [6] = assay: Tested for the increase in [Ca2+] uptake into rat pituitary growth hormone3 (GH3) cells at 10 uM; format: functional; conditions: read-out: Inhibition
In short: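 Rat pituitary GH3 cells were depolarized with 50 mM K⁺ and ⁴⁵Ca²⁺ uptake was measured at a single 10 µM test concentration. Response is expressed relative to the maximal uptake produced by Bay K 8644.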

Cavia porcellus [7] = organism: Cavia porcellus; assay: Tested for the force increase in guinea pig atria at 100 uM; format: functional; conditions: read-out: Inhibition
In short: (§2)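 Guinea pig atria paced at 1 Hz, with developed tension recorded at a single test concentration (10, 30 or 100 µM). The increase is given as a percentage of the isoprenaline maximum.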

Cavia porcellus [8] = organism: Cavia porcellus; assay: Tested for the force increase in guinea pig atria at 10 uM; format: functional; in short: as §2
GH3 [9] = assay: Tested for the inhibition of [Ca2+] uptake into rat pituitary growth hormone3 (GH3) cells at 10 uM; format: functional
Cavia porcellus [10] = organism: Cavia porcellus; assay: Tested for the force increase in guinea pig atria at 30 uM; format: functional; in short: as §2
Cavia porcellus [11] = organism: Cavia porcellus; assay: Tested for the force value required to increase developed tension to 50% of the isoprenaline maximum at 0.3 uM; format: functional
GH3 [12] = assay: Tested for the 50% of the maximal [Ca2+] uptake produced by Bay K 8644 at 10 uM in rats; format: functional, Rattus norvegicus

| SMILES | EC50 (Cavia porcellus [1]) [µM] | EC50 (GH3 [5]) [µM] | other results |
| --- | --- | --- | --- |
| COC(=O)C1=C(C)NC(C)=C([N+](=O)[O-])C1c1ccccc1C(F)(F)F (centres undefined) | 1.95 |  | Max (GH3 [2]): 100%; EC50 (GH3 [3]): 0.015 µM; Max (Cavia porcellus [4]): 61% |
| COC(=O)c1c(C)[nH]c(C)c1C(=O)c1ccccc1C | 9.47 | 3.6 |  |
| COC(=O)c1c(C)[nH]c(C)c1C(=O)c1ccccc1[N+](=O)[O-] |  |  | Ca2+ uptake increase (% of Bay K 8644 maximum) at 10 µM (GH3 [6]): 0%; Atrial force increase (% of isoprenaline maximum) at 100 µM (Cavia porcellus [7]): 17% |
| COC(=O)c1c(C)[nH]c(C)c1C(=O)c1ccccc1F | 70 | 1.3 |  |
| COC(=O)c1c(C)[nH]c(C)c1C(=O)c1c(Cl)cccc1Cl |  |  | Ca2+ uptake increase (% of Bay K 8644 maximum) at 10 µM (GH3 [6]): 0%; Atrial force increase (% of isoprenaline maximum) at 100 µM (Cavia porcellus [7]): 0% |
| COC(=O)c1c(C)[nH]c(C)c1C(=O)c1ccccc1I | 5.9 | 3.4 |  |
| COC(=O)c1c(C)[nH]c(C)c1C(=O)c1cc(Cl)ccc1Cl | 3.98 | 0.6 |  |
| COC(=O)c1c(C)[nH]c(C)c1C(=O)c1ccc(Cl)cc1Cl |  |  | inhibition at 10 µM (Cavia porcellus [8]): 40%; Ca2+ uptake increase (% of Bay K 8644 maximum) at 10 µM (GH3 [6]): 0% |
| COC(=O)c1c(C)[nH]c(C)c1C(=O)c1cccc(Cl)c1Cl |  |  | inhibition at 10 µM (GH3 [9]): 0%; inhibition at 30 µM (Cavia porcellus [10]): 18% |
| COC(=O)c1c(C)[nH]c(C)c1C(=O)c1ccccc1OC |  |  | Ca2+ uptake increase (% of Bay K 8644 maximum) at 10 µM (GH3 [6]): 0%; Atrial force increase (% of isoprenaline maximum) at 100 µM (Cavia porcellus [7]): 44% |
| COC(=O)c1c(C)[nH]c(C)c1C(=O)c1ccccc1Cl | 14 | 3.3 |  |
| COC(=O)c1c(C)[nH]c(C)c1C(=O)c1ccccc1C(F)(F)F | 4.84 | 4.3 |  |
| COC(=O)c1ccccc1C(=O)c1c(C)[nH]c(C)c1C(=O)OC |  |  | Ca2+ uptake increase (% of Bay K 8644 maximum) at 10 µM (GH3 [6]): 0%; Atrial force increase (% of isoprenaline maximum) at 100 µM (Cavia porcellus [7]): 16% |
| COC(=O)c1c(C)[nH]c(C)c1C(=O)c1ccccc1Br | 8.95 | 2.4 |  |

Continued, in another order:

| EC50 (Cavia porcellus [1]) [µM] | SMILES | EC50 (GH3 [5]) [µM] | other results |
| --- | --- | --- | --- |
| 0.46 | COC(=O)c1c(C(=O)c2ccccc2Cc2ccccc2)c[nH]c1C | 0.42 |  |
| 3.8 | COC(=O)c1c(C)[nH]c(C)c1C(=O)c1ccccc1OC(=O)c1ccccc1O | 0.5 |  |
| 21.9 | COC(=O)c1c(C)[nH]c(C)c1C(=O)c1ccccc1 | 5.4 |  |
| 2.1 | COC(=O)c1c[nH]cc1C(=O)c1ccccc1Cc1ccccc1 | 6.2 |  |
| 0.049 | COC(=O)c1c(C)[nH]c(C)c1C(=O)c1ccccc1Cc1ccccc1 |  | Max (Cavia porcellus [11]): 105%; Max (GH3 [12]): 383%; EC50 (GH3 [3]): 0.016 µM |
| 0.144 | COC(=O)c1c[nH]c(C)c1C(=O)c1ccccc1Cc1ccccc1 | 0.089 |  |
